Converted amounts (≈) assume the structure as drawn. The source made the active and inactive calls. The calls are words filed in the database; no cut-off is given here.
Experiments:
[1] = Plasma protein binding in rat at 5 mg/kg, po; format: ADME, organism-based; parameters: dose 5 mg/kg, route oral; conditions: read-out: PPB (converted)
[2] = Clearance in rat liver microsomes; format: ADME, Microsome; conditions: read-out: CLH
[3] = AUC in rat at 0.5 mg/kg, iv; format: ADME, organism-based, Plasma; parameters: dose 0.5 mg/kg, route intravenous; conditions: plasma
[4] = Clearance in human liver microsomes; format: ADME, Microsome; conditions: read-out: CLH
[5] = test system: Rattus norvegicus; assay: Drug metabolism in po dosed Sprague-Dawley rat assessed as imidazopyridine oxidation; format: ADME, organism-based; conditions: in vivo
[6] = test system: Rattus norvegicus; assay: Drug metabolism in po dosed Sprague-Dawley rat assessed as triazine amine glucuronide derivative; format: ADME, organism-based; conditions: in vivo
[7] = test system: Rattus norvegicus; assay: Drug metabolism in po dosed Sprague-Dawley rat assessed as pyrazole glucuronide derivative; format: ADME, organism-based; conditions: in vivo
[8] = Drug excretion in iv dosed Sprague-Dawley rat urine; format: ADME, organism-based; conditions: in vivo
[9] = Drug excretion in po dosed Sprague-Dawley rat urine; format: ADME, organism-based; conditions: in vivo
[10] = Oral bioavailability in rat at 5 mg/kg; format: ADME, organism-based; conditions: in vivo
How it was run: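 Rat oral PK at 5.0 mpk in 1% Tween 80, 2% HPMC, 97% H2O, pH 2.2 (methanesulfonic acid).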

[11] = Volume of distribution at steady state in rat at 0.5 mg/kg, iv; format: ADME, organism-based; parameters: dose 0.5 mg/kg, route intravenous; conditions: in vivo, read-out: Vdss
[12] = Half life in rat at 0.5 mg/kg, iv; format: ADME, organism-based; parameters: dose 0.5 mg/kg, route intravenous; conditions: in vivo
[13] = Clearance in rat at 0.5 mg/kg, iv; format: ADME, organism-based; parameters: dose 0.5 mg/kg, route intravenous; conditions: in vivo
[14] = Antitumor activity against human U87MG cells xenografted in mouse assessed as tumor growth inhibition at 30 mg/kg, po administered BID for 2 weeks relative to vehicle-treated control; format: functional, U-87MG ATCC; conditions: U-87 MG, 336 h, read-out: TGI
How it was run: (§1)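 Mice bearing established U87-MG tumours dosed orally with vehicle or compound at 10, 30 or 60 mg/kg QD or 30 mg/kg BID for 2 weeks. Tumour volume (mm3) tracked, mean ± SE, n = 10. TGI relative to vehicle controls; significance by repeated-measures ANOVA followed by Dunnett's test.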

[15] = Antitumor activity against human U87MG cells xenografted in mouse assessed as tumor growth inhibition at 60 mg/kg, po administered QD for 2 weeks relative to vehicle-treated control; format: functional, U-87MG ATCC; conditions: U-87 MG, 336 h, read-out: TGI; how it was run: as §1
[16] = test system: U-87MG ATCC; assay: Antitumor activity against human U87MG cells xenografted in po dosed mouse assessed as tumor growth inhibition administered BID for 2 weeks; format: functional, organism-based; how it was run: as §1
[17] = test system: Mus musculus; assay: Toxicity in mouse assessed adverse effects at 60 mg/kg, po administered QD for 7 days relative to vehicle-treated control; format: organism-based; parameters: dose 60 mg/kg, route oral; conditions: in vivo, 168 h
How it was run: (§2)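 Seven-day tolerability study in mice, n = 5 per group. Oral dosing QD at 60 or 100 mg/kg. Body weight monitored; animals with average weight loss >20% removed from study.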

[18] = test system: U-87MG ATCC; assay: Antitumor activity against human U87MG cells xenografted in po dosed mouse assessed as tumor growth inhibition administered QD for 2 weeks; format: functional, organism-based; how it was run: as §1
[19] = test system: Mus musculus; assay: Toxicity in mouse assessed weight loss at 100 mg/kg, po administered QD for 7 days measured on day 3 relative to vehicle-treated control; format: organism-based; parameters: dose 100 mg/kg, route oral; conditions: in vivo, 168 h; how it was run: as §2
[20] = test system: Mus musculus; assay: Inhibition of mTORC1 in po dosed mouse assessed as inhibition of HGF-induced pS6-phosphorylation in liver tissue at 100 mg/kg, po measured at 24 hrs; format: functional, organism-based; parameters: dose 100 mg/kg
How it was run: (§3)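 Time course in mouse liver: single oral dose of 100 mg/kg, sampled at 3, 6, 8 and 24 h. Inhibition of HGF-induced pAKT (S473 and T308) and pS6 in liver tissue measured against vehicle controls.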

[21] = test system: Mus musculus; assay: Inhibition of mTORC1 in po dosed mouse assessed as inhibition of HGF-induced pS6-phosphorylation in liver tissue at 100 mg/kg, po measured at >8 hrs; format: functional, organism-based; parameters: dose 100 mg/kg; how it was run: as §3
[22] = test system: Mus musculus; assay: Inhibition of PI3Kalpha in po dosed mouse assessed as inhibition of HGF-induced AKT Thr308-phosphorylation in liver tissue at 100 mg/kg, po measured at 24 hrs; format: functional, organism-based; parameters: dose 100 mg/kg; how it was run: as §3
[23] = test system: Mus musculus; assay: Inhibition of PI3Kalpha in po dosed mouse assessed as inhibition of HGF-induced AKT Thr308-phosphorylation in liver tissue at 100 mg/kg, po measured at >8 hrs; format: functional, organism-based; parameters: dose 100 mg/kg; how it was run: as §3
[24] = test system: Mus musculus; assay: Inhibition of mTORC2 in po dosed mouse assessed as inhibition of HGF-induced AKT Ser473-phosphorylation in liver tissue at 100 mg/kg, po measured at 24 hrs; format: functional, organism-based; parameters: dose 100 mg/kg; how it was run: as §3
[25] = test system: Mus musculus; assay: Inhibition of mTORC2 in po dosed mouse assessed as inhibition of HGF-induced AKT Ser473-phosphorylation in liver tissue at 100 mg/kg, po measured at >8 hrs; format: functional, organism-based; parameters: dose 100 mg/kg; how it was run: as §3
[26] = test system: Mus musculus; assay: Inhibition of PI3Kalpha in po dosed mouse assessed as inhibition of HGF-induced AKT Thr308-phosphorylation in liver tissue after 6 hrs; format: functional, organism-based
How it was run: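 Single oral dose to mice of vehicle (50% PEG400, 1% Pluronic F68, pH 2.2 with MSA) or compound at 10, 30 or 100 mg/kg, n = 3 per dose. HGF-stimulated liver taken at 6 h; pAKT (S473, T308) and pS6RP measured in lysate by MSD assay. Plasma drug levels measured. Factorial ANOVA versus vehicle, then Dunnett's test.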

[27] = Oral bioavailability in rat at 1 mg/kg; format: ADME, organism-based; conditions: in vivo
[28] = Half life in rat at 1 mg/kg, iv; format: ADME, organism-based; parameters: dose 1 mg/kg, route intravenous; conditions: in vivo
[29] = Clearance in rat at 1 mg/kg, iv; format: ADME, organism-based; parameters: dose 1 mg/kg, route intravenous; conditions: in vivo
[30] = Volume of distribution at steady state in rat at 1 mg/kg, iv; format: ADME, organism-based; parameters: dose 1 mg/kg, route intravenous; conditions: in vivo, read-out: Vdss
[31] = Apparent permeability from basal to apical side of pig LLC-PK1 cells; format: ADME, cell-based, Sus scrofa
[32] = Efflux ratio of apparent permeability from basal to apical to apical to basal side of pig LLC-PK1 cells; format: ADME, cell-based, Sus scrofa
[33] = Solubility of the compound in 0.01 N HCl; format: physicochemical
[34] = Apparent permeability from apical to basal side of pig LLC-PK1 cells; format: ADME, cell-based, Sus scrofa
[35] = Solubility of the compound in phosphate buffered saline; format: physicochemical
[36] = Solubility of the compound in simulated intestinal fluid; format: physicochemical
[37] = Inhibition of mTORC1-mediated pS6 Ser240/244-phosphorylation in human U87MG cells; format: cell-based, U-87MG ATCC; conditions: U-87 MG
How it was run: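 Cell assay in U87MG cells measuring phosphorylation of the mTOR substrate S6 (S240/244), n ≥ 2.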

[38] = Inhibition of mTORC1-mediated 4EBP1-phosphorylation in human U87 cells; format: cell-based, U-87MG ATCC; conditions: Homo sapiens, U-87 MG; read-out: IC50
[39] = Inhibition of mTORC2-mediated AKT Ser473-phosphorylation in human U87 cells; format: cell-based, U-87MG ATCC; conditions: U-87 MG
How it was run: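 Cell assay in U87 cells measuring pAKT (S473), n ≥ 2.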

[40] = molecular target: Phosphatidylinositol 4,5-bisphosphate 3-kinase catalytic subunit beta isoform (Homo sapiens, UniProt P42338); assay: Inhibition of PI3Kbeta by AlphaScreen assay
Phosphatidylinositol 4,5-bisphosphate 3-kinase catalytic subunit beta isoform, sequence (P42338 whole entry, canonical isoform): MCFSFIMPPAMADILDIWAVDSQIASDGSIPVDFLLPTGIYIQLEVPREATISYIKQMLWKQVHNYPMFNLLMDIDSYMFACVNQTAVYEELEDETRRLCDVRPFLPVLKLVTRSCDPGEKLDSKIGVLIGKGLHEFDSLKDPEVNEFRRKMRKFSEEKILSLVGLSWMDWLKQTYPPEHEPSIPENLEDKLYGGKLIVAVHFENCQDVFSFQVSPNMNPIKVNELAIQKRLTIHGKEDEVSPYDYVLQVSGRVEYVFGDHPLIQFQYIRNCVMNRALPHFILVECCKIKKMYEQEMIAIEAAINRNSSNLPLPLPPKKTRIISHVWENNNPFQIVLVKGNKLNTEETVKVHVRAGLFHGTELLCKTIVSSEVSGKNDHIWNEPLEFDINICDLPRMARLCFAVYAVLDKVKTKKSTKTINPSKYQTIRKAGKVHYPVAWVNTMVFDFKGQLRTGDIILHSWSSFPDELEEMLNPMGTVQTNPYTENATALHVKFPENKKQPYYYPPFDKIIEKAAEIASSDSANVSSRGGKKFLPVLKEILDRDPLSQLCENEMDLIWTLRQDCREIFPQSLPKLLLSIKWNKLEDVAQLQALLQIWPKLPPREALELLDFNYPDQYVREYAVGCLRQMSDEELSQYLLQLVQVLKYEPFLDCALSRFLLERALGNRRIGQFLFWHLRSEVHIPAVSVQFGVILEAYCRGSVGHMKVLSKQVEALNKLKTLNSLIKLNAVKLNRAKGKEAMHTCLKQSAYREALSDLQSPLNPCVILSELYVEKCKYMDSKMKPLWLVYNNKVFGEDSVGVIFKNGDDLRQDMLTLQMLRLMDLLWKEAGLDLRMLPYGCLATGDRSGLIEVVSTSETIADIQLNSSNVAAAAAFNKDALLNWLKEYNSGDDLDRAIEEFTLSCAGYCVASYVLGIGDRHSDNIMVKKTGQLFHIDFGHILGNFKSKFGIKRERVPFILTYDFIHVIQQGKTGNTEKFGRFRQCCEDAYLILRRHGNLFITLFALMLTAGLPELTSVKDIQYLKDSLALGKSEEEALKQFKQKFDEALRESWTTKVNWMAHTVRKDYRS

[41] = molecular target: Phosphatidylinositol 4,5-bisphosphate 3-kinase catalytic subunit alpha isoform (Homo sapiens, UniProt P42336); assay: Inhibition of PI3Kalpha by AlphaScreen assay
Phosphatidylinositol 4,5-bisphosphate 3-kinase catalytic subunit alpha isoform, sequence (P42336 whole entry, canonical isoform): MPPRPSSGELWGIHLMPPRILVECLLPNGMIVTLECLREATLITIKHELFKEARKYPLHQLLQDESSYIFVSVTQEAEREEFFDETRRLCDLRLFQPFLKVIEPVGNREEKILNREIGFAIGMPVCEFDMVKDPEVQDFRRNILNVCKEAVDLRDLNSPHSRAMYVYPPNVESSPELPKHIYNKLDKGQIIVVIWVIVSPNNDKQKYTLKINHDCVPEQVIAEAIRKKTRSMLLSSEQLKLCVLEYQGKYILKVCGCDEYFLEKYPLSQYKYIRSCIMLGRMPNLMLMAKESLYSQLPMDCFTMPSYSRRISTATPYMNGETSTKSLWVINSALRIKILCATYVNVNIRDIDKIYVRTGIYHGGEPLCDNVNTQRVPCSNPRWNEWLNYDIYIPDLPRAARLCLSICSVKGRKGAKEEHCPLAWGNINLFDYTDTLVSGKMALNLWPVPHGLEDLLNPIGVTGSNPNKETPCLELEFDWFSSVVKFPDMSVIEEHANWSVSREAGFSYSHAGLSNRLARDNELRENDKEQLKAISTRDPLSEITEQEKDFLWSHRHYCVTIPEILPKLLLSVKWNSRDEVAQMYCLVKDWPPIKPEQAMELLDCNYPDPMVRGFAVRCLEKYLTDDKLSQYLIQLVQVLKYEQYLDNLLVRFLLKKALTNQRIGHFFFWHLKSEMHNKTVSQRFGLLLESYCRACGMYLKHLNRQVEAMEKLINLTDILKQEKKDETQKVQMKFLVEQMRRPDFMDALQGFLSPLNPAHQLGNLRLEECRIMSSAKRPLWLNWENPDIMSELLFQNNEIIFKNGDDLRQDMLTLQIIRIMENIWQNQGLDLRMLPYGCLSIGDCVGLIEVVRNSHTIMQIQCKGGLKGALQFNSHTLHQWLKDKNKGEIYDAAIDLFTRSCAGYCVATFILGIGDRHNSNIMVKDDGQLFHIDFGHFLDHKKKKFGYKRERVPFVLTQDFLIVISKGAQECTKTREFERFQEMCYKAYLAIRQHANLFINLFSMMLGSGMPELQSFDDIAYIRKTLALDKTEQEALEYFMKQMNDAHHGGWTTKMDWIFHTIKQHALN

[42] = species on record: Mus musculus; assay: animal or person; conditions: Liver, 6 h
[43] = species on record: Mus musculus; assay: animal or person; conditions: Liver, 6 h; remark: listed apart in the source
[44] = molecular target: Serine/threonine-protein kinase mTOR (Homo sapiens, UniProt P42345); assay: Inhibition of mTOR by LanthaScreen assay
[45] = Oral bioavailability in rat at 4 mg/kg; format: ADME, organism-based; conditions: in vivo

Cc1nc(N)nc(-c2c(Nc3cc[nH]n3)nc3ccccn23)n1
fraction unbound [1]: 0.023
microsomal CLint [2]: 29 µL/min/mg
AUC [3]: 1.8 µM·h
microsomal CLint [4]: 24 µL/min/mg
Drug metabolism [5]: Active
Drug metabolism [6]: Active
Drug metabolism [7]: Active
Drug excretion [8]: Active
Drug excretion [9]: Active
bioavailability [10]: 24%
Vd [11]: 1.14 L/kg
half-life [12]: 26.4 min
clearance [13]: 30 mL/min/kg
inhibition in vivo at 30 mg/kg [14]: 84%
inhibition in vivo at 60 mg/kg [15]: 82%
TGI [16]: Dose-dependent effect
Activity [17]: Non-toxic
TGI [18]: Dose-dependent effect
Activity [19]: > 20%
inhibition [20]: inactive
inhibition [21]: Active
inhibition [22]: inactive
inhibition [23]: Active
inhibition [24]: inactive
inhibition [25]: Active
inhibition [26]: Dose-dependent effect
bioavailability [27]: 24%
half-life [28]: 27 min
clearance [29]: 30 mL/min/kg
Vd [30]: 1.1 L/kg
Papp B→A [31]: 33.7 ×10⁻⁶ cm/s
efflux ratio [32]: 2.4
solubility ([33]; 0.01 N HCl, read-out: solubility): > 200 µg/mL
Papp A→B [34]: 13.8 ×10⁻⁶ cm/s
solubility [35]: 6.3 µg/mL (≈ 20.5 µM)
solubility [36]: 27 µg/mL (≈ 87.9 µM)
IC50 [37]: 69 nM
IC50 [38]: 162 nM
IC50 [39]: 19 nM
IC50 [40]: 1130 nM
IC50 [41]: 590 nM
IC50 [42]: 71 nM
IC50 [43]: 53 nM

Cc1nc(N)nc(-n2c(Nc3ccn[nH]3)nc3ccccc32)n1
bioavailability [27]: 6%
Papp B→A [31]: 35.4 ×10⁻⁶ cm/s
efflux ratio [32]: 1.7
solubility ([33]; buffer): 3.7 µg/mL (≈ 12 µM)
Papp A→B [34]: 20.3 ×10⁻⁶ cm/s
solubility [35]: 8.4 µg/mL (≈ 27.3 µM)
solubility [36]: 8.4 µg/mL (≈ 27.3 µM)
IC50 [37]: 166 nM
IC50 [44]: 23 nM

Cc1nc(Nc2ccc(N3CCOCC3)nn2)cc(-c2c(Nc3ccn[nH]3)nc3cccnn23)n1
bioavailability [45]: 7%
Vd [11]: 3.9 L/kg
half-life [12]: 95.4 min
clearance [13]: 41.7 mL/min/kg
solubility [36]: 98 µg/mL (≈ 208 µM)
IC50 [38]: 309 nM
IC50 [41]: 256 nM
IC50 [44]: 35 nM

From ChEMBL document CHEMBL2169744, “Discovery and optimization of potent and selective imidazopyridine and imidazopyridazine mTOR inhibitors” (Bioorg Med Chem Lett, 2012)
